Laboratory results as given in ChEMBL document CHEMBL5653631, “A Potent and Selective ULK1 Inhibitor Suppresses Autophagy and Sensitizes Cancer Cells to Nutrient Stress” (iScience, 2018).
Each block holds one compound with its values, some of them ahead of it.

Experiments:
[1] = biological target: Tyrosine-protein kinase Blk (Homo sapiens) (UniProt P51451); assay: Inhibition of human recombinant BLK at 500 nM related to control ULK1
[2] = biological target: Mitogen-activated protein kinase kinase kinase kinase 4 (Homo sapiens) (UniProt O95819); assay: Inhibition of human recombinant HGK at 500 nM in presence of ATP by radiometric assay relative to control
[3] = biological target: Serine/threonine-protein kinase ATR (Homo sapiens) (UniProt Q13535); assay: Inhibition of human recombinant ATR at 15 nM related to control ULK1
Serine/threonine-protein kinase ATR (Homo sapiens), sequence (Q13535 whole entry, looked up): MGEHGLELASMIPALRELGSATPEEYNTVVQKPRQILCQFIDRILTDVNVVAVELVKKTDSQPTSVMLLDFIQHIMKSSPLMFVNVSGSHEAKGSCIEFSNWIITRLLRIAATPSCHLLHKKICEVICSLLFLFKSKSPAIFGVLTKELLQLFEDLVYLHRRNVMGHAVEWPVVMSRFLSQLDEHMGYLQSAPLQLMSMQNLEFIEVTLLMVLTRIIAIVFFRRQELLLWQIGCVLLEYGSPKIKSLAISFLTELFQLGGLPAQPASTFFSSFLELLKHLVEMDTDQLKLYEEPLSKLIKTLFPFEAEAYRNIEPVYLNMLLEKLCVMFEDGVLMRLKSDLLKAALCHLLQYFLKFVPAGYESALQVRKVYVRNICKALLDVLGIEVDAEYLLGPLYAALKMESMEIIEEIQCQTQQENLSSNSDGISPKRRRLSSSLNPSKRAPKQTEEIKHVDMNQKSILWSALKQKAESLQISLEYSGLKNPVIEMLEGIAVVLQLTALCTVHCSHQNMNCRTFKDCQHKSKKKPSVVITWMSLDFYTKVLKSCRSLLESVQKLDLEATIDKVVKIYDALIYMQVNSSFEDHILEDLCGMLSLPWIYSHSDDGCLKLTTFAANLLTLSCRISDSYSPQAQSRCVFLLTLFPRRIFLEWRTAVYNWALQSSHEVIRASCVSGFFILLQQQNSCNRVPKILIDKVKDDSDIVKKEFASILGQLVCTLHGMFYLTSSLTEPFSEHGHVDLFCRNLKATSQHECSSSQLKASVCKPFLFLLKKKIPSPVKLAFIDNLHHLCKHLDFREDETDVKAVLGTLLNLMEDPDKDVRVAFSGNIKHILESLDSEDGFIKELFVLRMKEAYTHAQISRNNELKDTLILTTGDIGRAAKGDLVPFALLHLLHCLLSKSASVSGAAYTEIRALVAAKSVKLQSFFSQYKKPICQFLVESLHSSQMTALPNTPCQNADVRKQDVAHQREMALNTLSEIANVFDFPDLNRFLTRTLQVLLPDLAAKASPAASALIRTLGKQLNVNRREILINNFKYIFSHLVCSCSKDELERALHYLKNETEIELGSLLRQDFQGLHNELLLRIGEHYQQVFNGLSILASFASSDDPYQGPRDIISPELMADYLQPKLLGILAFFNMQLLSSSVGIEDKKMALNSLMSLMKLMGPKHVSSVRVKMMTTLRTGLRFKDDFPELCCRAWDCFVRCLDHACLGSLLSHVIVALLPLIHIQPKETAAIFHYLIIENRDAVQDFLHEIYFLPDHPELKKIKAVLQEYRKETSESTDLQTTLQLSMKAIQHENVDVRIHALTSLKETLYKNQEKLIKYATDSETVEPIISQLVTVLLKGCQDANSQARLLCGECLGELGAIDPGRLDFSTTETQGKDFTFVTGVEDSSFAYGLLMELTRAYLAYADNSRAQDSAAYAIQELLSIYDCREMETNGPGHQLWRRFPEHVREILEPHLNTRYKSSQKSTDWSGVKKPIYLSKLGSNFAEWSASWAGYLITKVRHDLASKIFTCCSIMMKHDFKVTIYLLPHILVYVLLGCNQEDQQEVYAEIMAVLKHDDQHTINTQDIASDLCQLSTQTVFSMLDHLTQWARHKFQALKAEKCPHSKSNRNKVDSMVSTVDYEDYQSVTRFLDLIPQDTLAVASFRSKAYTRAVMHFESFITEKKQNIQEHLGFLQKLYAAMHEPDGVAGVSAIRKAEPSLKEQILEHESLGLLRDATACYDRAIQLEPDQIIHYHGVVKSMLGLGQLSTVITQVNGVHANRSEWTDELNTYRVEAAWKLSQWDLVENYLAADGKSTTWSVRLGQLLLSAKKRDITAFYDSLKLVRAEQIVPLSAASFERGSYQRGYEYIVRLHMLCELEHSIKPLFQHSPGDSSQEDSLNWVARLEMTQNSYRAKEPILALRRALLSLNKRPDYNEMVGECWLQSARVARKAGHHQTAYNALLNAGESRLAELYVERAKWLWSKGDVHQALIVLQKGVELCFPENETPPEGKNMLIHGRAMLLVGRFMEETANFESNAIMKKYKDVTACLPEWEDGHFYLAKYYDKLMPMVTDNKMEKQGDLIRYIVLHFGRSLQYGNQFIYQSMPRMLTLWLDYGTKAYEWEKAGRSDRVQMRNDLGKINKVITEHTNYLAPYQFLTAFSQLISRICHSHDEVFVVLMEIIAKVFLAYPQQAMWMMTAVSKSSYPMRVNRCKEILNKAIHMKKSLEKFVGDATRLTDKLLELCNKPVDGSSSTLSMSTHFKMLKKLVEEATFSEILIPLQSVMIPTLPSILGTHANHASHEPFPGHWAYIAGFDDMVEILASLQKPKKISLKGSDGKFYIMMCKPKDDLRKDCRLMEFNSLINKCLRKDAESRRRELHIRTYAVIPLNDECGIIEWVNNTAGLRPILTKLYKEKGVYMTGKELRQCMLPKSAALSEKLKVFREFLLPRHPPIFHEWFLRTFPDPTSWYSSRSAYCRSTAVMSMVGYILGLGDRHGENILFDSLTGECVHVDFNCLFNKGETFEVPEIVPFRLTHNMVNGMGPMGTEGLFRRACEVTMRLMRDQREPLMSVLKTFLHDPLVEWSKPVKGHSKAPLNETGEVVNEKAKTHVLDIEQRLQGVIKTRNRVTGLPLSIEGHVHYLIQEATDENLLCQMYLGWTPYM
Method in brief: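 Panel of 327 recombinant human kinases, each assayed in vitro by radiometric activity assay in duplicate at a single inhibitor concentration per compound, chosen with reference to its ULK1 inhibition. Activity remaining was expressed as percent of vehicle control, and percent inhibition was calculated as 100 minus percent activity remaining.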

[4] = biological target: Protein kinase C beta type (Homo sapiens) (UniProt P05771); assay: Inhibition of human recombinant PKCb at 15 nM related to control ULK1
Protein kinase C beta type (Homo sapiens), sequence (P05771 2-671 limits assumed): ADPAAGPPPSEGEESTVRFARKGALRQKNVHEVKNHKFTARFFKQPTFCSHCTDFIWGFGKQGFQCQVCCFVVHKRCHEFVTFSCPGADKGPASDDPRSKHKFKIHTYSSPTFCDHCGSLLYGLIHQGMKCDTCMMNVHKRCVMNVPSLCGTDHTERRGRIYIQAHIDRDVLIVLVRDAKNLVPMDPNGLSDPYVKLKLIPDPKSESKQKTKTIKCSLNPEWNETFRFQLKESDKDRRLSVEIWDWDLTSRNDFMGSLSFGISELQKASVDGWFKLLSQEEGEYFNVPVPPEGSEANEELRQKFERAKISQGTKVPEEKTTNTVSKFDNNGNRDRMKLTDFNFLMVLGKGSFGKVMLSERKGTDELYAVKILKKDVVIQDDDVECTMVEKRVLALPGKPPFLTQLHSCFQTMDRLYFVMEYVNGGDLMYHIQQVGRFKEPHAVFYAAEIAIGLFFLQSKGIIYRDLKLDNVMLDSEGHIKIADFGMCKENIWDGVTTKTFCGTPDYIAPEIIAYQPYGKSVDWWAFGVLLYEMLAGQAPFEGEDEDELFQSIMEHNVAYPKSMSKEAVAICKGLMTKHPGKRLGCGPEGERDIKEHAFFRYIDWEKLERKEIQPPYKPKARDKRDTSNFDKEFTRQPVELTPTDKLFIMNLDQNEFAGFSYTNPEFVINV

[5] = biological target: T1, Serine/threonine-protein kinase TAO2 (Homo sapiens) (UniProt Q9UL54); assay: Inhibition of human recombinant TAO2 at 15 nM in presence of ATP by radiometric assay relative to control
T1 sequence (whole entry): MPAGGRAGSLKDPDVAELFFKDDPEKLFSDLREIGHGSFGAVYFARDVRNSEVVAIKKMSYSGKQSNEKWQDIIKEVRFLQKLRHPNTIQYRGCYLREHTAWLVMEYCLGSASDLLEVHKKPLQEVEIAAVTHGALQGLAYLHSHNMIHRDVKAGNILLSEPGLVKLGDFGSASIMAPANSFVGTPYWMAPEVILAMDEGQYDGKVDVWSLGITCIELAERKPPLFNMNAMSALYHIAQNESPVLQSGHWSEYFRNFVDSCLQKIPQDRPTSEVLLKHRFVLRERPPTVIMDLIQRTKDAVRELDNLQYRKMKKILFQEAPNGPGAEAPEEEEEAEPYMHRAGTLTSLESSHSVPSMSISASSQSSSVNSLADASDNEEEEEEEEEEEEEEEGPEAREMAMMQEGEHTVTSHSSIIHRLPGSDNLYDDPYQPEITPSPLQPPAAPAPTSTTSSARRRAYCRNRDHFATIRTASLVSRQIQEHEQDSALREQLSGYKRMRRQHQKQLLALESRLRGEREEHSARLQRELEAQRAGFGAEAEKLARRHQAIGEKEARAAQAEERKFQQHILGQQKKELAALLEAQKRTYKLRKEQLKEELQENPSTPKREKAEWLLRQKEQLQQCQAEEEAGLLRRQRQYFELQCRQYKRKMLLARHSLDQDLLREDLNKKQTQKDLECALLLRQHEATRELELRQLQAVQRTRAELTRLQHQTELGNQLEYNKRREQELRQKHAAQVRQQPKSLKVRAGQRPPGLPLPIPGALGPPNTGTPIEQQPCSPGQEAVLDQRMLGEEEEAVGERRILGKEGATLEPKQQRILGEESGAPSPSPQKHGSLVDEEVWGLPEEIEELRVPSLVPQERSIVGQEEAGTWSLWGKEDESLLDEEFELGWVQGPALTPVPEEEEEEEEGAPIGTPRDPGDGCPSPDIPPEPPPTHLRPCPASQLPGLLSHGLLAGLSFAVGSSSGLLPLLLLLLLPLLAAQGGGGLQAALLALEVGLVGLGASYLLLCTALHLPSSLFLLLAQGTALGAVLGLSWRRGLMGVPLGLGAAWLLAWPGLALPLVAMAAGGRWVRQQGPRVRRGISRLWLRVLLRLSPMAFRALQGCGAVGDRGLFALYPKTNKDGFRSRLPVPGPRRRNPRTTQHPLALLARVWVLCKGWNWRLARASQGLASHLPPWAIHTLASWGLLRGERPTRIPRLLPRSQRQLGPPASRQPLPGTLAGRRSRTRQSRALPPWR

[6] = biological target: T2, cGMP-dependent protein kinase 1 (Homo sapiens) (UniProt Q13976); assay: Inhibition of human recombinant PKG1 at 15 nM related to control ULK1
T2 sequence (whole entry): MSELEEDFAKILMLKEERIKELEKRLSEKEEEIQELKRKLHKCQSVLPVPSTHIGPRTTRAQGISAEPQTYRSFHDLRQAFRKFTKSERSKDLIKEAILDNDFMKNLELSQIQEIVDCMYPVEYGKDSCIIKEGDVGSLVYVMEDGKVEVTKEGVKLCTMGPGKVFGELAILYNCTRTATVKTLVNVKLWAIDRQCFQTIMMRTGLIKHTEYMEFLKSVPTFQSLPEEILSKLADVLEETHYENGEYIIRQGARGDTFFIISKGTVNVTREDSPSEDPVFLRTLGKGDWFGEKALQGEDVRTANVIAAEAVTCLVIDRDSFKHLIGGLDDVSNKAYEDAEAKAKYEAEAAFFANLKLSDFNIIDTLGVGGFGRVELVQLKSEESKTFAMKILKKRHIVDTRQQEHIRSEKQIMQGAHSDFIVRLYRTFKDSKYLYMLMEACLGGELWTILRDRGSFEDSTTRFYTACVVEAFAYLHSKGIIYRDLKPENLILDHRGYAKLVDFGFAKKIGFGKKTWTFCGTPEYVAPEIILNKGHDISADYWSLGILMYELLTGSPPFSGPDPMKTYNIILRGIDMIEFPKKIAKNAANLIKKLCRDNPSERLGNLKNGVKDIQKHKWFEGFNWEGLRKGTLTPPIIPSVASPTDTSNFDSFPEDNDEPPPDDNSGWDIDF

[7] = biological target: 3-phosphoinositide-dependent protein kinase 1 (Homo sapiens) (UniProt O15530); assay: Inhibition of human recombinant PDK1 at 15 nM related to control ULK1
[8] = biological target: Ephrin type-A receptor 5 (Homo sapiens) (UniProt P54756); assay: Inhibition of human recombinant EphA5 at 15 nM in presence of ATP by radiometric assay relative to control
Ephrin type-A receptor 5 (Homo sapiens), sequence (P54756 whole entry): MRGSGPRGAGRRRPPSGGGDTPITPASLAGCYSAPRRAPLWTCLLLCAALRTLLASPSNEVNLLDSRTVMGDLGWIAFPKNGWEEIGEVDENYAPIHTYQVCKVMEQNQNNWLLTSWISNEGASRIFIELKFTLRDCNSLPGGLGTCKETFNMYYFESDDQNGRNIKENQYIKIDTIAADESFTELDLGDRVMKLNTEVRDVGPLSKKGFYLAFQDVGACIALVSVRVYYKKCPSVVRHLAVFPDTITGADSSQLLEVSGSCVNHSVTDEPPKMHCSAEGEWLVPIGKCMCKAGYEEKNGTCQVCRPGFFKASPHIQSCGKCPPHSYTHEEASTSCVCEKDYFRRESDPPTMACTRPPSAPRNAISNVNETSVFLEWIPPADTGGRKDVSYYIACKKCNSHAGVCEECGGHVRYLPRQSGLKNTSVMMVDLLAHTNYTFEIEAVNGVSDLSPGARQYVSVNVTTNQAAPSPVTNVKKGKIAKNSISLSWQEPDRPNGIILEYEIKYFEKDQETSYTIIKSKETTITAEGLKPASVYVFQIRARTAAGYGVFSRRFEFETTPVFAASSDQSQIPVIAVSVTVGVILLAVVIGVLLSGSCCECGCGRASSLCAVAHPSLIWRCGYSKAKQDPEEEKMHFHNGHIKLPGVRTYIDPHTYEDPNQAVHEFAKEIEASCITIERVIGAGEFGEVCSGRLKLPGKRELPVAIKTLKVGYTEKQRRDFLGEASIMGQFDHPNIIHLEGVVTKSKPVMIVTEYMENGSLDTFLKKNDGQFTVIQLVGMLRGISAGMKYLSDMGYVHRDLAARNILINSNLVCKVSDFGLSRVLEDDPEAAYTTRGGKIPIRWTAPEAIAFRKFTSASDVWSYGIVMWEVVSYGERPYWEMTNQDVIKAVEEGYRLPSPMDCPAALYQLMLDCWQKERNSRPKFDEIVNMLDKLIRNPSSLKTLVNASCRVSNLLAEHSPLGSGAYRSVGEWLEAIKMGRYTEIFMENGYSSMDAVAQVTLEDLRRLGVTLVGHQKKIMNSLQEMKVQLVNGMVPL

[9] = biological target: Calcium/calmodulin-dependent protein kinase type II subunit gamma (Homo sapiens) (UniProt Q13555); assay: Inhibition of human recombinant CaMK2g at 40 nM related to control ULK1
[10] = biological target: Serine/threonine-protein kinase Nek6 (Homo sapiens) (UniProt Q9HC98); assay: Inhibition of human recombinant NEK6 at 40 nM related to control ULK1
Serine/threonine-protein kinase Nek6 (Homo sapiens), sequence (Q9HC98 whole entry): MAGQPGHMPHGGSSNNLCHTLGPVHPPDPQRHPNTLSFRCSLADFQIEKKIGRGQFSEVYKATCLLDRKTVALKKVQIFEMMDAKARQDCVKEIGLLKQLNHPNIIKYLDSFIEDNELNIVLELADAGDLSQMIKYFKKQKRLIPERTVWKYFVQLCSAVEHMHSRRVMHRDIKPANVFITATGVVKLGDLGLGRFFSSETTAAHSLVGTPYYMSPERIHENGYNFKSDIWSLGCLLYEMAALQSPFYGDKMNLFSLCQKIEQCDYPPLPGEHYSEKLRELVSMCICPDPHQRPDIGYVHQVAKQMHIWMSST

[11] = biological target: Serine/threonine-protein kinase ATR (Homo sapiens) (UniProt Q13535); assay: Inhibition of human recombinant ATR at 40 nM related to control ULK1
Method in brief: (§1)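 Radiometric activity assays in a panel of 327 human recombinant kinases, each run in duplicate at one inhibitor concentration. Activity remaining is expressed as percent of vehicle control, and percent inhibition is calculated as 100% minus percent activity remaining.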

[12] = biological target: RAC-beta serine/threonine-protein kinase (Homo sapiens) (UniProt P31751); assay: Inhibition of human recombinant AKT2 at 40 nM related to control ULK1; method in brief: as §1
[13] = biological target: Serine/threonine-protein kinase PAK 2 (Homo sapiens) (UniProt Q13177); assay: Inhibition of human recombinant PAK2 at 40 nM related to control ULK1

fold change (FC) [1]: 0.39
inhibition [2]: 0%
Structure (SMILES): CNC(=O)c1ccccc1Oc1nc(Nc2cc(OC)c(OC)c(OC)c2)ncc1Br

fold change (FC) [3]: 0.05
fold change (FC) [4]: 0
inhibition [5]: 0%
fold change (FC) [6]: 0
fold change (FC) [7]: 0.07
inhibition [8]: 0%
Structure (SMILES): CC(C)[C@H](NC(=O)c1cc(-c2cnn3cc(-c4ccc(OCCN5CCCCC5)cc4)cnc23)cs1)C(F)(F)F

fold change (FC) [9]: 0.01
fold change (FC) [10]: 0
fold change (FC) [11]: 0
fold change (FC) [12]: 0.14
fold change (FC) [13]: 0
Structure (SMILES): O=C(N[C@@H](C1CC1)C(F)(F)F)c1cc(-c2cnn3cc(-c4ccc(F)cc4)cnc23)cs1
